Where “and” joins values, the source holds several entries; their conditions need not be identical. Equal entries are not always repeated.
Assays:
[1] = system: HEK-293T; test: Multiplex assay against HEK293T; assay type: toxicity, cell-based; details: human
Summary of the method: (§1)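 Imaging took place on a CQ1 microscope at 37°C and 5% CO2 once compound had been added to live cells stained at seeding with Hoechst33342, BioTracker Green Microtubule Cytoskeleton Dye, MitoTracker Red and Annexin V Alexa Fluor 680. CellPathfinder machine-learning gating classed cells as Hoechst high-intensity objects or normal cells, classed normal cells as having healthy, pyknosed or fragmented nuclei, and classed pyknosed cells as mitotic or apoptotic. Tubulin, mitochondrial-mass and membrane-permeability phenotypes are per cents of the healthy-nucleus cells.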

[2] = system: U2OS; test: Multiplex assay against U2OS; assay type: toxicity, cell-based; details: human; summary of the method: as §1
[3] = 24 h, 10 µM, compound concentration 10 uM
[4] = 48 h, 1 µM, compound concentration 1 uM
[5] = 48 h, 10 µM, compound concentration 10 uM
[6] = 12 h, 1 µM, compound concentration 1 uM
[7] = 12 h, 10 µM, compound concentration 10 uM
[8] = 24 h, 1 µM, compound concentration 1 uM

## CCc1cc2cc(NS(=O)(=O)c3ccc(C#N)cc3)ccc2n(CC)c1=O
[1]; [3]
  Population Apoptotic (%): 33% and 63%
  Population Fragmented Nuclei (%): 9% and 10%
  Population Healthy Nuclei (%): 80% and 73%
  Population Hoechst High Intensity Objects (%): 6% and 17%
  Population Membrane Permeable-Phenotype (%): 0% and 1%
  Population Mitochondria Different-Phenotype (%): 36% and 58%
  Population Mitotic Cells (%): 66% and 36%
  Population Normal (%): 93% and 82%
  Population Pyknosed Nuclei (%): 10% and 16%
  Population Tubulin-Different-Phenotype (%): 32% and 29%
  Total Cell Count: 478 and 332
[1]; [4]
  Population Apoptotic (%): 30% and 38%
  Population Fragmented Nuclei (%): 11% and 14%
  Population Healthy Nuclei (%): 81% and 79%
  Population Hoechst High Intensity Objects (%): 2% and 4%
  Population Membrane Permeable-Phenotype (%): 1%
  Population Mitochondria Different-Phenotype (%): 11% and 23%
  Population Mitotic Cells (%): 69% and 61%
  Population Normal (%): 97% and 95%
  Population Pyknosed Nuclei (%): 6% and 5%
  Population Tubulin-Different-Phenotype (%): 13% and 12%
  Total Cell Count: 878 and 608
[1]; [5]
  Population Apoptotic (%): 26% and 47%
  Population Fragmented Nuclei (%): 14% and 16%
  Population Healthy Nuclei (%): 78% and 73%
  Population Hoechst High Intensity Objects (%): 4% and 10%
  Population Membrane Permeable-Phenotype (%): 1%
  Population Mitochondria Different-Phenotype (%): 23% and 40%
  Population Mitotic Cells (%): 73% and 52%
  Population Normal (%): 95% and 89%
  Population Pyknosed Nuclei (%): 6% and 9%
  Population Tubulin-Different-Phenotype (%): 20% and 23%
  Total Cell Count: 734 and 383
[2]; [6]
  Population Apoptotic (%): 88% and 100%
  Population Fragmented Nuclei (%): 30% and 26%
  Population Healthy Nuclei (%): 60% and 70%
  Population Hoechst High Intensity Objects (%): 3% and 1%
  Population Membrane Permeable-Phenotype (%): 4% and 8%
  Population Mitochondria Different-Phenotype (%): 2%
  Population Mitotic Cells (%): 11% and 0%
  Population Normal (%): 96% and 98%
  Population Pyknosed Nuclei (%): 9% and 3%
  Population Tubulin-Different-Phenotype (%): 2% and 7%
  Total Cell Count: 286 and 113
[2]; [7]
  Population Apoptotic (%): 66% and 87%
  Population Fragmented Nuclei (%): 28% and 13%
  Population Healthy Nuclei (%): 64% and 80%
  Population Hoechst High Intensity Objects (%): 2%
  Population Membrane Permeable-Phenotype (%): 9% and 6%
  Population Mitochondria Different-Phenotype (%): 3%
  Population Mitotic Cells (%): 33% and 12%
  Population Normal (%): 97%
  Population Pyknosed Nuclei (%): 6% and 5%
  Population Tubulin-Different-Phenotype (%): 4%
  Total Cell Count: 220 and 139
[2]; [8]
  Population Apoptotic (%): 85% and 88%
  Population Fragmented Nuclei (%): 29% and 16%
  Population Healthy Nuclei (%): 61% and 75%
  Population Hoechst High Intensity Objects (%): 2% and 1%
  Population Membrane Permeable-Phenotype (%): 9% and 7%
  Population Mitochondria Different-Phenotype (%): 2% and 7%
  Population Mitotic Cells (%): 14% and 11%
  Population Normal (%): 97% and 98%
  Population Pyknosed Nuclei (%): 8% and 7%
  Population Tubulin-Different-Phenotype (%): 6% and 3%
  Total Cell Count: 335 and 126
[2]; [3]
  Population Apoptotic (%): 95% and 80%
  Population Fragmented Nuclei (%): 23% and 14%
  Population Healthy Nuclei (%): 67% and 79%
  Population Hoechst High Intensity Objects (%): 3%
  Population Membrane Permeable-Phenotype (%): 4% and 6%
  Population Mitochondria Different-Phenotype (%): 2%
  Population Normal (%): 96%
  Population Pyknosed Nuclei (%): 9% and 6%
  Population Tubulin-Different-Phenotype (%): 1% and 2%
  Total Cell Count: 263 and 159
[2]; [4]
  Population Apoptotic (%): 89% and 84%
  Population Fragmented Nuclei (%): 21% and 19%
  Population Healthy Nuclei (%): 70% and 73%
  Population Hoechst High Intensity Objects (%): 2% and 3%
  Population Membrane Permeable-Phenotype (%): 6%
  Population Mitochondria Different-Phenotype (%): 3% and 5%
  Population Mitotic Cells (%): 10% and 15%
  Population Normal (%): 97% and 96%
  Population Pyknosed Nuclei (%): 8% and 6%
  Population Tubulin-Different-Phenotype (%): 2% and 3%
  Total Cell Count: 450 and 192
[2]; [5]
  Population Apoptotic (%): 88% and 96%
  Population Fragmented Nuclei (%): 18% and 15%
  Population Healthy Nuclei (%): 72% and 73%
  Population Hoechst High Intensity Objects (%): 3% and 2%
  Population Membrane Permeable-Phenotype (%): 6% and 8%
  Population Mitochondria Different-Phenotype (%): 2% and 3%
  Population Mitotic Cells (%): 11% and 3%
  Population Normal (%): 96% and 97%
  Population Pyknosed Nuclei (%): 9% and 11%
  Population Tubulin-Different-Phenotype (%): 3% and 7%
  Total Cell Count: 387 and 248

Reference: ChEMBL document CHEMBL5724801, “EUbOPEN Chemogenomics Library - Multiplex” (2024)
